Results on 14 molecules are retold here after PubChem BioAssay.

A short description of test [1]: reducers of endogenous Her2 protein level, primary screen, SKBR3 breast tumor cells, AlphaScreen, ATP viability (AID 461;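 active = Her2 level under about 52% in both replicate screens, with viability over 70% of control, limit read from the data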;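 as to Her2 level: lower value means less Her2 protein in the cells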;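 as to viability: percent of carrier control wells set as 100% viability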). The conditions noted are these: 18-24 h, measured here: SKBR3 viability, ATP luminescence, at 10 µM. (Bead proximity is the source of the signal in Alpha formats.)
Test [2] concerns the target Receptor tyrosine-protein kinase erbB-2 (Homo sapiens) (UniProt P04626). The description is as above. Particulars: 18-24 h, at 10 µM, stronger effect = lower value.
Test [3] is described as follows: SK-BR-3 cell growth inhibitors, pilot screen, 24 h, human (AID 572;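 active = viability at or below 10% of carrier control in both of two separate runs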;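 also: compound exposure lasted between 18 and 24 h rather than exactly 24 h; 100% = carrier-treated control wells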). The conditions noted are these: SK-BR-3 viability, CellTiter-Glo luminescence, at 10 µM, stronger effect = lower value.
The nature of test [4]: HUVEC growth inhibition – cell-based, human, primary screen (AID 575;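 active = viability at or below 30% in both replicate assays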;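 also: 100% = median of untreated cell wells with 0.1% DMSO on each plate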). The conditions noted are these: HUVEC proliferation, CellTiter-Glo luminescence, 72 h; at 10 µM; stronger effect = lower value. Summed up:
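System – primary HUVEC, no more than 12 passages · Medium – Low-serum (2% FBS) EBM, supplemented · Times – 72 h exposure, 37 °C, 5% CO2, 30 min RT equilibration · Measured by – luminescent ATP assay · Read-out – % viability relative to median vehicle-well signal on each plate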
For orientation: ATP-based viability assays read luminescence as a measure of living cells.

The nature of test [5]: growth inhibitors of H69AR lung tumor, primary screen, human, duplicate replicates (AID 580).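 Also: 100% = mean luminescence of untreated wells and 0% = no signal.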 Particulars: H69AR lung tumor cells viability, ATP luminescence, 72 h; at 10 µM; stronger effect = lower value.
A short description of test [6]: reversal of MRP1-mediated doxorubicin resistance, pilot screen, H69AR cells, doxorubicin co-treatment (AID 601;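 active = viability loss from added drug above about 55%, and viability with drug at most 40%, in both replicates, limit read from the data, passing the limit was not always enough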). Particulars: CellTiter-Glo, 72 h, at 10 µM; for differential viability (reversal): stronger effect = higher value.
The nature of test [7]: 384-well plate pilot, post-Golgi transport modulator project, inhibition of yeast transport mutant growth (AID 636; in the data active = inhibition above about 31%). The conditions noted are these: absorbance 615 nm, about 18 h, stronger effect = higher value.
The nature of test [8]: growth suppression of yeast trafficking mutant, preliminary HTS, modulators of trafficking downstream of Golgi apparatus project, 1536-format plate, OD 615 nm (AID 637; in the data active = inhibition above about 30%). Particulars: yeast transport mutant growth, absorbance 615 nm, 18 h; stronger effect = higher value.
Setting [9] is: H69AR cells + 2 uM doxorubicin, measured here: viability with 2 uM doxorubicin, stronger effect = lower value.
Where [10] appears, read: H69AR cells, compound alone cytotoxicity.

Structures are written as SMILES. Calls of active or inactive are those of the source.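 The calls were made as follows, unless noted: active = viability at or under a set limit in both replicates, limit being median viability minus 3 SD (cut at about 48% in these data, passing the limit was not always enough); inconclusive = at or under the limit in just one replicate; inactive = at or above the limit in both replicates.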

Sequence of Receptor tyrosine-protein kinase erbB-2 (Homo sapiens) (P04626 whole entry, looked up): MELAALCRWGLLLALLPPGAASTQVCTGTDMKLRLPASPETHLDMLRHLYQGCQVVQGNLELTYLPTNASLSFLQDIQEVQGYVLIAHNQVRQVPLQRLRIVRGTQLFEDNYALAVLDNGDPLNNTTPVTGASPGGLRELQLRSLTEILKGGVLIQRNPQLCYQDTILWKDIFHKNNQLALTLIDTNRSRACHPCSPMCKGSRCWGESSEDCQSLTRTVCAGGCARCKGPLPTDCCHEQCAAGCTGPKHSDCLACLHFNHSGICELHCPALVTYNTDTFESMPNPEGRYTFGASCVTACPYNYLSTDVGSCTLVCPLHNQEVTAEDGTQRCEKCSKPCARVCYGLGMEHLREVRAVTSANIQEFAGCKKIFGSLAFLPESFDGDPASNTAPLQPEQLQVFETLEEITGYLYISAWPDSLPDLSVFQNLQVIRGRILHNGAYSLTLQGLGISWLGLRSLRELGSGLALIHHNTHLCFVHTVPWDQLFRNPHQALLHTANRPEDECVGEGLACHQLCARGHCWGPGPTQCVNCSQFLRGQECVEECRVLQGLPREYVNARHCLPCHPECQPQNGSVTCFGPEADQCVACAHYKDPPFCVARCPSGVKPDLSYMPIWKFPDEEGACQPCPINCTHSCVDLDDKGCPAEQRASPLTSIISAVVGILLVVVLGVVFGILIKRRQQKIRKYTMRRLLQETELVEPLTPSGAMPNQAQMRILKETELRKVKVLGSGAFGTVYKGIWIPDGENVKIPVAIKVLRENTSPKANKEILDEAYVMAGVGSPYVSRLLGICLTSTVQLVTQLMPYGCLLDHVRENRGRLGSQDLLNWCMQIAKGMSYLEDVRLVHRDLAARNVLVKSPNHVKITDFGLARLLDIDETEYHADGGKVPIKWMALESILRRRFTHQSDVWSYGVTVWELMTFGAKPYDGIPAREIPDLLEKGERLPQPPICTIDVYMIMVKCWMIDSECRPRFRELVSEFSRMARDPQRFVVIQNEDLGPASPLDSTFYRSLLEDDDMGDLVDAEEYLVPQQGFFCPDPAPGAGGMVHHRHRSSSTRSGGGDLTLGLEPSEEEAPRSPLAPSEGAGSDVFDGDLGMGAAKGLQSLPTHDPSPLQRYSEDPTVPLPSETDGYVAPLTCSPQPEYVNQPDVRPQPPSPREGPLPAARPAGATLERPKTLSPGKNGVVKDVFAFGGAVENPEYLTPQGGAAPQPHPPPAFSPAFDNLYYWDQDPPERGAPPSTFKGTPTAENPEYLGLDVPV

In the case of `COc1ccc(-c2cc(C(F)(F)F)nc(SCCC(=O)N3CCOCC3)n2)cc1`, the viability in test [1] is 116%; in test [3] it was 116% (inactive); in test [4] it was 94.1% (inactive); in test [5], 90% (inactive); in test [6] (setting [9]), 86.4%; in test [6] (setting [10]) it was 90%. Besides, the Her2 level in test [2] is 90.5% (inactive). Moreover, the differential viability (reversal) in test [6] (H69AR cells + 2 uM doxorubicin) was 3.6% (inactive). For the same molecule, the inhibition was -1.71% (inactive) in test [7] and 2.46% (inactive) in test [8].
As to `Nc1nc(C2C(=O)CCCC2=O)cs1`, the viability in test [1] was 97.5%; in test [3], 97.5% (inactive); in test [4] it was 102% (inactive); in test [5] it was 103% (inactive); in test [6] (setting [9]), 97.6%; in test [6] (setting [10]) it was 103%. In addition, the Her2 level in test [2] was 99.5% (inactive). For the same molecule, the differential viability (reversal) in test [6] (H69AR cells + 2 uM doxorubicin) is 5.64% (inactive). In addition, the inhibition in test [7] was -2.89% (inactive); in test [8], 4.1% (inactive).
In the case of `CC(=O)Nc1ccc(OCC(O)Cn2nc(C)nc2C)cc1` (stereo not given), the viability in test [1] is 93%; in test [3], 93% (inactive); in test [4] it was 81.3% (inactive); in test [5], 91% (inactive); in test [6] (setting [9]) it was 96.5%; in test [6] (setting [10]) it was 91%. Also, the Her2 level in test [2] is 86.5% (inactive). In test [6] (H69AR cells + 2 uM doxorubicin), the differential viability (reversal) was -5.46% (inactive). The inhibition in test [7] is -1.67% (inactive); in test [8] it was -4.83% (inactive).
With `O=C(CN1CCCC1)Nc1ccc(NC(=O)Nc2ccccc2)cc1`, the viability in test [1] is 92.5%; in test [3] it was 92.5% (inactive); in test [4] it was 75.3% (inactive); in test [5] it was 95.3% (inactive); in test [6] (setting [9]) it was 94.9%; in test [6] (setting [10]), 95.3%. For the same molecule, the Her2 level in test [2] is 110% (inactive). Also, the differential viability (reversal) in test [6] (H69AR cells + 2 uM doxorubicin) was 0.39% (inactive). The inhibition was 0% (inactive) in test [7] and -6.39% (inactive) in test [8].
On to `Nc1scc(-c2ccncc2)c1Cl`, for which the viability in test [1] is 90.5%; in test [3], 90.5% (inactive); in test [4] it was 83.5% (inactive); in test [5], 96.2% (inactive); in test [6] (setting [9]), 87.7%; in test [6] (setting [10]), 96.2%. For the same molecule, in test [2], the Her2 level is 77.5% (inactive). Also, the differential viability (reversal) in test [6] (H69AR cells + 2 uM doxorubicin) was 8.54% (inactive). Besides, the results for the inhibition in test [7] and in test [8] were -5.07% (inactive) and -3.49% (inactive), respectively.
Consider `CC(=O)Nc1ccc(NS(=O)(=O)C(F)(F)F)cc1`, for which the viability in test [1] was 82.5%; in test [3], 82.5% (inactive); in test [4], 93.9% (inactive); in test [5], 92.6% (inactive); in test [6] (setting [9]) it was 96.3%; in test [6] (setting [10]), 92.6%. In addition, in test [2], the Her2 level was 97% (inactive). Besides, in test [6] (H69AR cells + 2 uM doxorubicin), the differential viability (reversal) is -3.72% (inactive). The inhibition in test [7] was -2.34% (inactive); in test [8], 1.48% (inactive).
For the molecule `CCn1c(C)c(CCC(=O)O)c(=O)n2nc(-c3ccccc3OC)cc12`, the viability in test [1] was 91%; in test [3] it was 91% (inactive); in test [4], 100% (inactive); in test [5] it was 87.4% (inactive); in test [6] (setting [9]), 88.6%; in test [6] (setting [10]) it was 87.4%. Further, the Her2 level in test [2] is 104% (inactive). For the same molecule, the differential viability (reversal) in test [6] (H69AR cells + 2 uM doxorubicin) is -1.22% (inactive). For the same molecule, the inhibition was -0.14% (inactive) in test [7] and 23.6% (inactive) in test [8].
Consider `CC(C)C1N=C2c3ccccc3N=C(SCc3cc(=O)n4ccccc4n3)N2C1=O` (stereo not given), for which the viability in test [1] was 89%; in test [3] it was 89% (inactive); in test [4] it was 97.6% (inactive); in test [5], 80.1% (inactive); in test [6] (setting [9]), 101%; in test [6] (setting [10]) it was 80.1%. The Her2 level in test [2] was 135% (inactive). Also, the differential viability (reversal) in test [6] (H69AR cells + 2 uM doxorubicin) was -20.5% (inactive). The inhibition in test [7] was 2.24% (inactive); in test [8] it was -3.67% (inactive).
As to `Cn1c(-c2cc(Br)ccc2O)n[nH]c1=S`, the viability in test [1] was 89.5%; in test [3], 89.5% (inactive); in test [4] it was 87% (inactive); in test [5], 92.9% (inactive); in test [6] (setting [9]), 89.7%; in test [6] (setting [10]) it was 92.9%. The Her2 level in test [2] is 110% (inactive). Further, the differential viability (reversal) in test [6] (H69AR cells + 2 uM doxorubicin) was 3.24% (inactive). Besides, the inhibition in test [7] was 4.03% (inactive); in test [8], -9.84% (inactive).
Turning to `COC(=O)C1=CN(C(C)C)C=C(C(=O)OC)C1c1cc2c(cc1Br)OCO2`, the viability in test [1] is 92.5%; in test [3] it was 92.5% (inactive); in test [4], 74% (inactive); in test [5], 85.4% (inactive); in test [6] (setting [9]), 75.9%; in test [6] (setting [10]), 85.4%. In test [2], the Her2 level was 87.5% (inactive). Besides, the differential viability (reversal) in test [6] (H69AR cells + 2 uM doxorubicin) was 9.5% (inactive). The inhibition in test [7] was -1.47% (inactive); in test [8], -4.29% (inactive).
Turning to `CCCCOC(=O)CNc1nnc(SCC(=O)OCC)[nH]c1=O`, the viability is 114% in test [1]; 114% (inactive) in test [3]; 74.8% (inactive) in test [4]; 98.6% (inactive) in test [5]; 86.9% in test [6] (setting [9]); 98.6% in test [6] (setting [10]). Also, the Her2 level in test [2] was 87% (inactive). The differential viability (reversal) in test [6] (H69AR cells + 2 uM doxorubicin) is 11.7% (inactive). For the same molecule, the inhibition was -0.91% (inactive) in test [7] and -3.81% (inactive) in test [8].
Regarding `CCCCn1nnc(NC(=O)Cc2ccc(Cl)cc2)n1`, the viability in test [1] is 112%; in test [3], 112% (inactive); in test [4], 106% (inactive); in test [5], 90% (inactive); in test [6] (setting [9]) it was 72.1%; in test [6] (setting [10]), 90%. Besides, in test [2], the Her2 level was 134% (inactive). Moreover, the differential viability (reversal) in test [6] (H69AR cells + 2 uM doxorubicin) is 17.9% (inactive). The inhibition in test [7] is -3.9% (inactive); in test [8], -3.5% (inactive).
As to `O=C(CN1CCC(n2nnc3cc(F)ccc32)CC1)Nc1ccc2c(c1)CCC2`, the viability in test [1] is 93%; in test [3], 93% (inactive); in test [4] it was 79.5% (inactive); in test [5] it was 86.3% (inactive); in test [6] (setting [9]), 91.8%; in test [6] (setting [10]) it was 86.3%. Also, in test [2], the Her2 level was 104% (inactive). Besides, in test [6] (H69AR cells + 2 uM doxorubicin), the differential viability (reversal) is -5.55% (inactive). The inhibition in test [7] was -4.59% (inactive); in test [8], -3.5% (inactive).
Turning to `COc1ccccc1C(=O)Nc1ccc(S(=O)(=O)N2CCCC2)cc1`, the viability in test [1] is 95.5%; in test [3], 95.5% (inactive); in test [4] it was 81.9% (inactive); in test [5], 94.5% (inactive); in test [6] (setting [9]), 78.4%; in test [6] (setting [10]), 94.5%. The Her2 level in test [2] is 76.5% (inactive). Besides, the differential viability (reversal) in test [6] (H69AR cells + 2 uM doxorubicin) was 16.2% (inactive). In addition, the inhibition was -4.93% (inactive) in test [7] and 0.49% (inactive) in test [8].

A word on the viability: it is a read-out of living cells in per cent, often relative to untreated cells. As a reminder, the inhibition is the change of the read-out against control, counted positive when it falls.
